The values that follow come from ChEMBL document CHEMBL1151481, “Cytotoxic polyprenylated xanthones from the resin of Garcinia hanburyi” (J Nat Prod, 2009).

Structures are written as SMILES.

One assay has as its system HeLa. The assay can be described thus: Cytotoxicity against human HeLa cells after […] by MTT assay. It counts as functional, cell-based. Particulars: Homo sapiens, HeLa. The procedure, abridged:
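MTT read-out on HeLa cells, with an adriamycin positive control. Each determination was run in triplicate and reported as mean ± SEM. The 50% inhibitory concentration was obtained by interpolating concentration–inhibition curves.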
In general, IC50 refers to the concentration needed to halve the response being measured. `C=C(C)C1CCC2(C)CC1c1c(O)c3c(c(CC=C(C)C)c1O2)O[C@]12C(=C[C@]4(OC)C[C@H]1C(C)(C)O[C@@]2(C/C=C(/C)C(=O)O)C4=O)C3=O` (stereo partly specified) registered an IC50 of 910 nM.

The molecule `CO[C@]12C=C3C(=O)c4c(O)c5c(c(CC=C(C)C)c4O[C@@]34[C@@H](C1)C(C)(C)O[C@@]4(C/C=C(/C)C(=O)O)C2=O)O[C@@](C)(CCC=C(C)C)C=C5` returned an IC50 of 850 nM.

As to `CO[C@]12C=C3C(=O)c4c(O)c5c(c(CC=C(C)C)c4O[C@@]34[C@@H](C1)C(C)(C)O[C@@]4(C/C=C(/C)CO)C2=O)OC(C)(C)C=C5`, the IC50 turned out to be 1210 nM.

In turn, `CC(C)=CCC/C(C)=C/Cc1c(O)c(CC=C(C)C)c2c(c1O)C(=O)C1C=CCC3C(C)(C)OC4(CC=C(C)C(=O)O4)C13O2` (stereo unspecified) returned a concentration for half-maximal inhibition (IC50) of 8680 nM. This IC50 lies about 7.2-fold higher than the previous one.

The molecule `COC(=O)/C(C)=C\C[C@@]12OC(C)(C)[C@@H]3C[C@@H](CC4C(=O)c5c(O)c6c(c(CC=C(C)C)c5O[C@]431)OC(C)(C)C=C6)C2=O` (stereo partly specified) came in with an IC50 of 111000 nM.

`CC(C)=CCc1c2c(c(O)c3c1O[C@]14C(C3=O)[C@@H](O)[C@@H]3C[C@H]1C(C)(C)O[C@@]4(C/C=C(/C)C(=O)O)C3=O)C=CC(C)(C)O2` (stereo partly specified) yielded an IC50 of 1710 nM.

For the molecule `CO[C@]12C=C3C(=O)c4c(O)c5c(c(CC=C(C)C)c4O[C@@]34[C@@H](C1)C(C)(C)O[C@@]4(C/C=C(/C)C(=O)O)C2=O)O[C@](C)(CCC=C(C)C)C=C5`, the IC50 turned out to be 930 nM.

Molecule `CC(C)=CCC/C(C)=C/COc1cc(O)c2c(c1CC=C(C)C)O[C@]13C(=C[C@@H]4C[C@H]1C(C)(C)O[C@@]3(CC=C(C)C)C4=O)C2=O` registered an IC50 of 4090 nM.

`CC(C)=CCC/C(C)=C/Cc1c(O)c(CC=C(C)C)c2c(c1O)C(=O)C1C(O)[C@@H]3C[C@H]4C(C)(C)O[C@@](C/C=C(/C)C(=O)O)(C3=O)[C@@]14O2` (stereo partly specified) yielded an IC50 of 5080 nM.

`CC(C)=CCCC1(C)C=Cc2c(O)c3c(c(CC=C(C)C)c2O1)O[C@]12C(C3=O)C(O)[C@@H]3C[C@H]1C(C)(C)O[C@@]2(C/C=C(/C)C(=O)O)C3=O` (stereo in doubt; 13): the IC50 stood at 640 nM.

For `COc1cccc2c1C(=O)c1c(O)c3c(c(O)c1C2=O)C[C@@](O)(C(=O)CO)C[C@@H]3O[C@H]1C[C@H](N)[C@H](O)[C@H](C)O1` [DOXORUBICIN], the IC50 was found to be 410 nM.

With `CC(C)=CCc1c2c(c(O)c3c1OC(C)(C)C1CCC(C)=CC31)C(=O)C1=C[C@@H]3C[C@H]4C(C)(C)O[C@@](C/C=C(/C)C(=O)O)(C3=O)[C@@]14O2` (stereo partly specified) [GAMBOGEFIC ACID], 560 nM corresponded to half-maximal inhibition (IC50).

In the case of `CC(C)=CCC/C(C)=C/Cc1c(O)c2c(c3c1O[C@@H](C(C)(C)O)C3)O[C@]13C(=C[C@@H]4C[C@H]1C(C)(C)O[C@@]3(C/C=C(/C)C(=O)O)C4=O)C2=O` [GAMBOGENIFIC ACID], it took 1790 nM to reach half-maximal inhibition (IC50).

Take `CC(C)=CCC[C@]1(C)C=Cc2c(O)c3c(c(CC=C(C)C)c2O1)O[C@]12C(=C[C@@H]4C[C@H]1C(C)(C)O[C@@]2(C/C=C(/C)C(=O)O)C4=O)C3=O` [GAMBOGIC ACID]: the IC50 is 700 nM.

Molecule `CC(C)=CCc1c2c(c(O)c3c1O[C@]14C(=C[C@@H]5C[C@H]1C(C)(C)O[C@@]4(C/C=C(/C)C(=O)O)C5=O)C3=O)C=CC(C)(CC/C=C/C(C)(C)O)O2` (stereo partly specified) [OXYGAMBOGIC ACID] had an IC50 of 1910 nM.

The same assay, now with this note: hela.
`CC(C)=CCCC1(C)C=Cc2c(O)c3c(c(CC=C(C)C)c2O1)O[C@]12C(C3=O)C(O)[C@@H]3C[C@H]1C(C)(C)O[C@@]2(C/C=C(/C)C(=O)O)C3=O` (stereo in doubt; 14): it took 630 nM to reach half-maximal inhibition (IC50).
